Assay outcomes: PubChem BioAssay, several laboratories
In the library only some 3.7% were active in any assay of this set; here they are far more common.
MPTP block: inhibitors of mitochondrial permeability transition pore; 1.4% of 360,000 active; isolated mouse mitochondria, Ca2+ swelling absorbance, 30 min; inhibition, % at 10 µM; AID 602449;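 active means inhibition of 50% or more, scaled per plate between neutral and stimulator controls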;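 further: 0% = DMSO wells given calcium and 100% = 1 mM EGTA wells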
aDG glyco up: increases alpha dystroglycan glycosylation; Pro5-aDG cells, alpha-DG glycosylation AlphaScreen (IIH6); 0% Pro5, 100% B10-LARGE cell signal; activation, % at 10 µM; 0.22% of 360,000 active; AID 624168;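 active means activation of at least 8% versus controls, or a plate z-score of at least 8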;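 further: Pro5 are CHO cells carrying HIG-tagged alpha-DG that lacks glycosylation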
proCasp7 act: counter-screen: procaspase-7 (human) activation; 0.093% of 330,000 active; P55210; recombinant procaspase-7, Ac-DEVD-pNA absorbance 405 nm; D23A/D198A/D206A triple mutant, cannot self-cleave; scale: DMSO 0, 5 µM enzyme 100; activation, % at 8.5 µM; AID 463210;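 active means percent activation above the screen-wide mean plus 3 SD, cut at about 25% in these data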
Target sequence (P55210 whole entry D23A/D198A/D206A): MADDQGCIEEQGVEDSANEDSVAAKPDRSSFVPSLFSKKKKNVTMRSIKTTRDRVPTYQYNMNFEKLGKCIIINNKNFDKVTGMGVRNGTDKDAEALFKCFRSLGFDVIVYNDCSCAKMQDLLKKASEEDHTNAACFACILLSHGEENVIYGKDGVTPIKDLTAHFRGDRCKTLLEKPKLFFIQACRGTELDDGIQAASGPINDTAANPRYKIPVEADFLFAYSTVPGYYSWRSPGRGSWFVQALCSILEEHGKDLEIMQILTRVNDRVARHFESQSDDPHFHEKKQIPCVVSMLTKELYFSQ
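System: Procaspase-7 triple mutant (PC-7 D3A); measure: % activation from two-timepoint absorbance difference, scaled to controls; times: 1 h compound preincubation, 2 h substrate cleavage, 25 °C; also added: Ac-DEVD-pNA substrate, 400 µM as added; measured by: Epi-absorbance of released pNA at 405 nm, two timepoints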
NR3A LBD binder: NR3A (human) ligand-binding domain modulation; NR3A LBD differential scanning fluorimetry, Tm shift; 0% = protein alone, 100% = glycine-bound protein; Tm shift relative to glycine control, % at 25 µM; 2.5% of 340,000 active;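 active means melting temperature shift of at least 10% of the positive control shift, at one fixed dose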
procasp3 activ: activates human procaspase-3; P42574; recombinant procaspase-3 D3A, Ac-DEVD-pNA absorbance 405 nm; activation, % at 8.5 µM; 0.11% of 330,000 active; AID 463141;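 active means activation above the mean of all tested compounds plus 3 SD, cut at about 21% in these data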;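 further: 0% = DMSO alone and 100% = DMSO wells spiked with extra 5 µM PC-3 D3A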
Target sequence (P42574 whole entry D9A/D28A/D175A): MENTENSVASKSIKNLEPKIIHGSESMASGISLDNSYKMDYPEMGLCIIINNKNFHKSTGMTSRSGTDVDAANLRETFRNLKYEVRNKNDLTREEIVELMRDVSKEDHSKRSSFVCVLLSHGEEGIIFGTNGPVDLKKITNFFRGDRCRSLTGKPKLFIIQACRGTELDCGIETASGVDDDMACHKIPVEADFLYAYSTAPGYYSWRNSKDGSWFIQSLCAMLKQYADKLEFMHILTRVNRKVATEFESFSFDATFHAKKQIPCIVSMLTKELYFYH
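Test system: Procaspase-3 D3A mutant, all three cleavage aspartates alanine | Dosing: Single dose, 8.5 µM nominal compound, 0.8% DMSO | Schedule: 1 h preincubation, 2 h reaction | Technique: 405 nm absorbance of p-nitroaniline, reads at 0 and 120 min | Repeats: One well per compound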
Rh123 counter: mitochondrial membrane potential, counter-screen; isolated mitochondria, Rhodamine 123 fluorescence; shares compounds with MPTP block; inhibition, % at 10 µM; 78% of 5,000 active; AID 624504; in the data active means inhibition above about 22%;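 further: 0% = DMSO vehicle and 100% = positive control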
MPTP swell DR: MPTP inhibition, dose response swelling confirmation. AID 651561. 58% of 780 active. IC50, µM. isolated mitochondria swelling, absorbance. shares compounds with MPTP block; in the data active means IC50 below about 20 µM
MPTP counter DR: counter-screen for mitochondrial permeability transition pore inhibitors, dose response | isolated mitochondria counterscreen, fluorescence read-out | AID 651564 | IC50, µM | shares compounds with MPTP block | 49% of 780 active; in the data active means IC50 below about 80 µM
Starred values were filed as active, the others as inactive; i = inactive; . = not tested or not shown.

SMILES	MPTP block	aDG glyco up	proCasp7 act	NR3A LBD binder	procasp3 activ	Rh123 counter	others
Clc1nc(Oc2ccccc2)nc(-c2cn(-c3ccccc3)c3ccccc23)n1	1	0	-6	3	1	.
CCCS(=O)(=O)NC(=O)C1(C)CCCN(C(=O)c2c(-c3ccccc3)noc2C)C1 (stereo unspecified)	1	0	.	.	.	.
c1coc(Cn2c(-c3ccco3)nc3ccccc32)c1	51*	0	13	1	-3	-7
O=C(Nc1cc(Oc2ccc(Cl)cc2)cc([N+](=O)[O-])c1)c1ccco1	91*	0	-6	22*	-10	74*
CC(C)=CCc1c(O)cc(O)c2c(=O)c(O[C@@H]3O[C@@H](C)[C@H](O)[C@@H](O)[C@H]3O)c(-c3ccc(O)cc3)oc12	-4	-1	-6	-3	-5	.
COC(=O)CSc1nc2ccc(NC(=O)CSc3nnnn3Cc3ccccc3)cc2s1	0	0	-4	-6	0	.
COc1ccc(NS(=O)(=O)c2ccc3c(c2)Cc2ccccc2-3)cn1	84*	0	16	-3	-6	87*
C=CC[n+]1c(/C=C2\C=Cc3cc(C)ccc3N2CC)ccc2ccccc21	112*	2	-2	-1	-3	78*
Cc1cc(SCC(=O)c2ccc3c(c2)OCO3)nc2ccccc12	0	0	-3	-1	0	.
O=C(NNC1=C(C(=O)C(F)(F)F)CCC1)c1ccc(Br)cc1	93*	0	-3	-18	-4	75*
CCCCc1c(-c2ccccc2OC)ncn1CCc1ccccc1OC	80*	0	.	.	.	115*
Cc1cccc(NC(=O)Nc2ccc([N+](=O)[O-])cc2)n1	69*	0	4	-1	9	54*
C=CCN1CCC(=O)C(C(=O)OCC)=C1C(=O)OCC	4	0	.	-4	.	.
CCCc1c(C(=O)N/N=C/c2ccc(-c3ccccc3)cc2)nnn1-c1nonc1N	-1	0	.	.	.	.
CCOc1cc(/C=N/N=C(/N)c2nonc2N)cc(Br)c1OCc1ccc(Cl)cc1	3	-1	2	-1	6	.
CCCOc1ccc(C(C(=O)OCCN(CC)CC)c2ccccc2)cc1 (stereo unspecified)	82*	1	-4	-1	-2	-1	MPTP swell DR=i;MPTP counter DR=73*
O=C(Nc1ccc(Cl)c(Cl)c1)Nc1nnc(CC2=CCCCC2)s1	89*	0	-8	-4	-8	11	MPTP swell DR=3.5*;MPTP counter DR=<2.5*
COc1ccc(-c2cc(C(F)(F)F)nc(SCc3cccc(C(=O)O)c3)n2)cc1	6	2	6	-399	9	.
Cc1ccc(/C=C2/SC(=S)N(CCC(=O)N3CCN(C)CC3)C2=O)cc1	79*	0	-16	2	-12	5	MPTP swell DR=>100;MPTP counter DR=>80
COC(=O)[C@@H](NC(=O)c1ccc2c(c1)S(=O)(=O)c1ccccc1C2=O)C(C)C	2	0	7	2	2	.
CCOC(=O)c1ccc(NC(=O)Cc2coc3cc4c(cc23)CCC4)cc1	87*	0	8	3	-2	92*
Cc1ccc(Nc2nc(-c3cccnc3)nc3ccccc23)cc1	16	2	0	-2	-8	.
O=C(Nc1ccc(Cl)c(Cl)c1)Nc1ccon1	69*	0	1	28*	-5	103*
Nc1nc2ccccc2cc1C(=O)NCCCCc1ccccc1	94*	3	.	.	.	104*
O=S(=O)(c1ccccc1)N1CCC(O)(CSc2ccc(Cl)cc2)CC1	98*	1	7	-14	0	84*
SMILES	MPTP block	aDG glyco up	proCasp7 act	NR3A LBD binder	procasp3 activ	Rh123 counter	others
Cn1cc(Cc2ccc(C(=O)N3CCN(Cc4ccccc4)CC3)cn2)c2ccccc21	-2	0	.	.	.	.
CCCCNC(=S)Nc1ccc(-c2nc3ccc(C)cc3s2)cc1	88*	0	1	31*	0	87*
Fc1ccccc1NC(=S)Nc1ccc(Br)cc1	97*	0	5	25*	4	95*
Cc1cccc(OCC(=O)Nc2ccncc2)c1C	82*	1	4	0	6	87*
[N-]=[N+]=NC(c1ccccc1)C(NC(=O)c1cc(C(F)(F)F)cc(C(F)(F)F)c1)c1ccccc1 (stereo unspecified)	68*	0	.	.	.	103*
COc1cc2ccccc2cc1C(=O)N(CCN(C)C)c1nc2c(OC)ccc(OC)c2s1	67*	1	15	1	-7	-8	MPTP swell DR=>100;MPTP counter DR=52*
C[C@H]1CN([C@@H](C)CO)S(=O)(=O)c2ccc(Br)cc2O[C@H]1CN(C)C(=O)Cc1ccncc1	0	0	.	.	.	.
Cc1nc2ccc(NC(=O)c3ccc([N+](=O)[O-])cc3[N+](=O)[O-])cc2s1	2	0	3	0	0	.
Oc1cccc(NC(=S)Nc2ccc(SC(F)F)cc2)c1	91*	0	-8	16*	-10	84*
COc1cccc(/C=C/C(=O)c2cccc([N+](=O)[O-])c2)c1	0	0	7	-5	-14	.
CCOC(=O)C(C)Sc1nc(C2CC2)cc(C(F)(F)F)c1C#N (stereo unspecified)	0	0	-8	1	-4	.
Cc1ccc(C(C)C)c(OCc2ccc(C(=O)N/N=C/c3ccc(C(=O)O)cc3)cc2)c1	33	0	1	1	-8	.
Fc1ccc(Nc2nnc(C(F)(F)F)s2)cc1Cl	75*	0	1	5	-4	86*
c1ccc2c(CSc3ncnc4nc[nH]c34)cccc2c1	56*	1	10	-5	-5	41*
CCc1ccccc1NC(=O)NC1CCCCC1	-2	0	2	1	4	.
Cc1ccccc1N(CC(=O)Nc1ccc(F)cc1)S(C)(=O)=O	-1	0	5	0	-5	.
Cc1cc(SCC(=O)N/N=C/c2ccc(O)cc2O)c(C)cc1Br	91*	0	-16	18*	-2	56*
CC1CCc2c(sc(NC(=O)c3cccn3C)c2C(N)=O)C1 (stereo unspecified)	-2	0	0	2	-4	.
COc1ccc(C)cc1-n1nnnc1SC(C)C(=O)NC1CCCC1 (stereo unspecified)	0	0	9	-1	0	.
